From PubChem
CTSL1 counter: Fasciola hepatica cathepsin L1 inhibitors, primary screen, counter-screen for PFM18AAP inhibitor project, biochemical, QFRET, fluorogenic peptide substrate; recombinant F. hepatica cathepsin L1, Z-Leu-Arg-MCA fluorescence; inhibition, % at 5.96 µM; 300,000 tested, 0.49% active; AID 1906, 2009;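 active means inhibition above the mean of all tested compounds plus 3 SD, set per screening campaign, cut at about 17% in these data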
HDAC3 inhib: HDAC3 deacetylase inhibitors, primary screen, biochemical, fluorescence, cell-free homogeneous; Histone deacetylase 3 (Homo sapiens), O15379; recombinant HDAC3, fluorogenic peptide/trypsin coupled; inhibition, % at 8.3 µM; 320,000 tested, 0.15% active; in the data active means inhibition above about 26%, passing the limit was not always enough
PfM18AAP inh: PfM18AAP inhibitors, malaria aminopeptidase, primary screen, biochemical, QFRET, recombinant enzyme; H-Glu-NHMec fluorogenic cleavage; 290,000 tested, 1.2% active; M18 aspartyl aminopeptidase (Plasmodium falciparum 3D7); inhibition, % at 7.35 µM;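 active means inhibition above the campaign mean inhibition over all tested compounds plus 3 SD, cut at about 28% in these data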
FXN GAA850 act: FXN promoter activators, primary screen, cell-based, luciferase luminescence, HEK293 lucGAA850; HEK293 lucGAA850 FXN promoter luciferase reporter, 24 h; percent of 10 µM SAHA response; activation, % at 6 µM; 360,000 tested, 0.56% active;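 active means activation above the average of all compounds screened plus 3 SD, cutoff fixed separately per campaign, cut at about 7.5% in these data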
AHR act: AHR activators, primary screen, cell-based, luminescence, luciferase reporter, human | 320,000 tested, 2.5% active | activation, % at 5 µM | Aryl hydrocarbon receptor (Homo sapiens), P35869 | AHR-responsive luciferase reporter cells; in the data active means activation above about 47%
SENP1 FRET inh: human SENP1 catalytic domain inhibitors, primary screen, biochemical, FRET, uHTS. AID 624204, 2012. Sentrin-specific protease 1 (Homo sapiens), Q9P0U3. 360,000 tested, 0.21% active. inhibition, % at 10 µM. recombinant SENP1 catalytic domain, CyPet-SUMO1-YPet FRET cleavage;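 active means inhibition at least 30% at 10 µM, raw YFP signal under a set limit, fluorescence ratio 0.5 to 1.5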
Target sequence (Q9P0U3 419-644 limits assumed): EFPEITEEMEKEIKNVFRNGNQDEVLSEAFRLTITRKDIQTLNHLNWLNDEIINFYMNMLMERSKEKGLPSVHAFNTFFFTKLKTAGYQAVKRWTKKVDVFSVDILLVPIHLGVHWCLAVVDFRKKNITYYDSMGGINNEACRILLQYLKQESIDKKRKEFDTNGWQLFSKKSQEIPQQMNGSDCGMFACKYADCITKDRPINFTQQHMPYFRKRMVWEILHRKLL
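material = recombinant human SENP1 catalytic domain, His6-tagged | quantity = 20 pM enzyme | reagent = 25 nM SUMO1 FRET substrate | compound dosing = 10 µM single point, 0.5% DMSO | timing = 50 min enzyme reaction, room temperature, light-protected | detection = FRET, CFP and YFP emission | control set = no-enzyme low, enzyme-DMSO high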
Large screens that a line does not name were inactive. The list is not random: actives were taken first. Their share in the collection is about 4.2%.

CC(=O)c1ccc(NC(=O)CC2Nc3cccc4cccc(c34)NC2=O)cc1 (stereo unspecified)	PfM18AAP inh 29
Cc1ccccc1NC(=O)C1Cc2ccccc2CN1C(=O)OCc1ccccc1 (stereo unspecified)	none (no result: HDAC3 inhib)
Cc1ccc(S(=O)(=O)N[C@H](C(=O)N2CCC(C(=O)N[C@@H](CC(=O)O)C(=O)O)CC2)C(C)C)cc1	none
COCCNC(=S)N(CCO)Cc1cc2cc3c(cc2[nH]c1=O)OCCO3	HDAC3 inhib 32.1
COc1ccc(O)c(C(=O)c2cnn(C(=O)c3cccc(N(C)C)c3)c2)c1	HDAC3 inhib 30 (no result: CTSL1 counter, PfM18AAP inh)
COc1ccc(-n2c(C)cc(/C=N/Nc3nnc(C)n3N)c2C)cc1	PfM18AAP inh 48.0
Oc1sc(C=Nc2ccc(F)cc2)c2ccccc12	none
Nc1ccccc1NC(=O)NC(=O)c1ccccc1	HDAC3 inhib 41
C/C(=N\NC(=O)c1ccc(-n2cnnn2)cc1)c1ccc(Cl)cc1	none (no result: CTSL1 counter, PfM18AAP inh)
COc1ccc(C(=O)NCc2nnc(SCC(=O)c3ccccc3)n2C)cc1OC	none (no result: HDAC3 inhib, PfM18AAP inh)
CN(C)c1ccc(NC(=O)CSc2nnc(-c3ccco3)c(-c3ccco3)n2)cc1	PfM18AAP inh 31
OCCCCC#Cc1c(-c2ccsc2)sc2ccccc12	AHR act 49.0
Cc1cc(C)n2nc(CC(=O)NNC(=O)c3ccc(N(C)C)cc3)nc2n1	CTSL1 counter 36
Cc1cccc(NC(=O)COC(=O)c2ccccc2-c2nc3ccccc3s2)c1C	none
CC(=O)c1ccc2c(c1)CC1(C2)Cc2cc3c(cc2C1)C(=O)CC3 (stereo unspecified)	none (no result: CTSL1 counter, HDAC3 inhib, PfM18AAP inh, AHR act)
CC(OC(=O)Cc1ccccc1F)C(=O)Nc1ccc(Cl)cn1 (stereo unspecified)	none (no result: CTSL1 counter, HDAC3 inhib, PfM18AAP inh, AHR act)
NS(=O)(=O)c1ccc(NC(=O)COC(=O)c2ccc([N+](=O)[O-])s2)cc1	CTSL1 counter 68
COc1ccccc1NC(=O)c1ccccc1N(Cc1ccccc1)S(C)(=O)=O	none (no result: CTSL1 counter, AHR act)
N#Cc1c(-c2ccccc2)c(C#N)c2nc3ccccc3n2c1N	none
CS(=O)(=O)N(CC(=O)Nc1ccc(Br)cc1F)C1CCCCC1	AHR act 55
Cc1ccc(C(=O)Nn2cnnc2)cc1	PfM18AAP inh 29
CC12CCC(=O)N1C(C(=O)Nc1nc3ccc(S(C)(=O)=O)cc3s1)CS2 (stereo unspecified)	none
O=C(Nc1ccccc1O)c1ccc(Cl)cc1	HDAC3 inhib 91, AHR act 66
O=C1[C@H]2[C@@H](c3ccc(F)cc3)N3C(=O)N(c4ccc(Br)cc4)C(=O)[C@@]3(Cc3ccc(Cl)cc3)[C@H]2C(=O)N1C1CCCCC1	FXN GAA850 act 9.5
O=c1c2ccccc2nc(COc2ccccc2)n1/N=C/c1cn[nH]c1-c1ccccc1	none
CCNc1nc(=S)nc(NC(C)C)[nH]1	PfM18AAP inh 30
COc1cc(OC)cc(C(=O)NCc2n[nH]c(=S)n2-c2ccccc2)c1	none
Cc1cc(C)c(C(=O)N2CCCC(Nc3ccc(C)c(C)c3)C2)o1 (stereo unspecified)	AHR act 63
O=C(NN1C(=O)c2cc(Br)ccc2NC1c1cc(Br)cc(Br)c1O)c1ccncc1 (stereo unspecified)	AHR act 56
COC(=O)c1c(-c2cccnc2)csc1NC(=O)c1cc(C)on1	AHR act 68.4
O=C(NC(=S)Nc1ccccc1O)c1ccc(-c2ccc(Cl)cc2)o1	AHR act 67
CSc1ccc(/C=N/Nc2cccc(C(=O)O)c2)cc1	FXN GAA850 act 9.1 (no result: CTSL1 counter, HDAC3 inhib, AHR act)
CCN(c1ccccc1)S(=O)(=O)c1ccc(Oc2ccc(C(C)=O)cc2OC)nc1	none (no result: CTSL1 counter, PfM18AAP inh)
CCc1nc2c(OCc3ccccc3C(=O)OC)cccn2c1N(C)C(=O)c1cccc(OC)c1	none (no result: CTSL1 counter, HDAC3 inhib, PfM18AAP inh, AHR act)
